Like-named read-outs stand apart in the source and are kept apart here.
Experiments:
Format in all cases: cell-based
[1] = target: PFTAIRE1 (Homo sapiens, UniProt O94921); assay: KiNativ cellular kinase profiling; conditions: for Percent inhibition of kinase labeling by ATP-biotin: A375 cells, 1 μM, 3 hours, PFTAIRE1, labeling site Lys1; for inhibition at 1 µM: A-375, read-out: Percent inhibition of kinase labeling by ATP-biotin
[2] = system: c-Jun phosphorylation (pSer73) in HeLa cells; assay: LanthaScreen TR-FRET c-Jun phosphorylation assay in HeLa cells; conditions: read-out: p-c-Jun EC50 (nM) Hela
How it was run: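 HeLa cells stably expressing GFP-c-Jun(1–79), 10,000/well in Opti-MEM with 0.5% charcoal/dextran-treated FBS, 25 mM Hepes pH 7.3, no phenol red; overnight. Pretreated 90 min with compound, then 30 min with 5 ng/ml TNF-α. Lysed in buffer containing 2 nM terbium anti-c-Jun pSer73 antibody; 60 min equilibration at room temperature. TR-FRET: excitation 340 nm, ratio Em 520/Em 490.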

[3] = system: MAP2K1,MAP2K2; assay: KiNativ cellular kinase profiling; conditions: A375 cells, 1 μM, 3 hours; MAP2K1,MAP2K2, labeling site Lys2
[4] = system: CK1d,CK1e; assay: KiNativ cellular kinase profiling; conditions: A375 cells, 1 μM, 3 hours, labeling site Lys2
[5] = target: T1, IKKa (Homo sapiens, UniProt O15111); assay: KiNativ cellular kinase profiling; conditions: for Percent inhibition of kinase labeling by ATP-biotin: A375 cells, 1 μM, 3 hours, IKKa, labeling site Lys2; for inhibition at 1 µM: A-375, read-out: Percent inhibition of kinase labeling by ATP-biotin
T1 sequence (O15111 1-745): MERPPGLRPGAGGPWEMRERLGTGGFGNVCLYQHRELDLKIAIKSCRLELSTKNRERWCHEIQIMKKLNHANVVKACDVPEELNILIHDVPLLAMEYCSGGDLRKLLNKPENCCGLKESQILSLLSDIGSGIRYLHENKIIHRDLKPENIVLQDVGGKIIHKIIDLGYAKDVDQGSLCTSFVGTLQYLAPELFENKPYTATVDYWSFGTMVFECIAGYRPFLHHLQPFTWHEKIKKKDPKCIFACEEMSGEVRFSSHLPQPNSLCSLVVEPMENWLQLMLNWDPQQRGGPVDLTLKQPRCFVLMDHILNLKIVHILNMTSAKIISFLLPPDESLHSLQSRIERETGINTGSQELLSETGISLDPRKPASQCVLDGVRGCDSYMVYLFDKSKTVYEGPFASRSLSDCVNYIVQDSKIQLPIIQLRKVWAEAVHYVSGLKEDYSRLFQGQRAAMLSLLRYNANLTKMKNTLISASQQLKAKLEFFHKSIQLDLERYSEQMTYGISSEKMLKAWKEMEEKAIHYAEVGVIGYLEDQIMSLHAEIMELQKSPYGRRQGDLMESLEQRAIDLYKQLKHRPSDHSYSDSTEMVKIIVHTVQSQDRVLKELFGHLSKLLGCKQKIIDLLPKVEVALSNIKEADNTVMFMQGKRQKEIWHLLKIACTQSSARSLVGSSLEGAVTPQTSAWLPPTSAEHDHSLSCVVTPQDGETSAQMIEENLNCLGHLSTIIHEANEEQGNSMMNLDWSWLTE

[6] = target: T2, IKKb (Homo sapiens, UniProt O14920); assay: KiNativ cellular kinase profiling; conditions: for Percent inhibition of kinase labeling by ATP-biotin: A375 cells, 1 μM, 3 hours, IKKb, labeling site Lys2; for inhibition at 1 µM: A-375, read-out: Percent inhibition of kinase labeling by ATP-biotin
T2 sequence (O14920 1-756): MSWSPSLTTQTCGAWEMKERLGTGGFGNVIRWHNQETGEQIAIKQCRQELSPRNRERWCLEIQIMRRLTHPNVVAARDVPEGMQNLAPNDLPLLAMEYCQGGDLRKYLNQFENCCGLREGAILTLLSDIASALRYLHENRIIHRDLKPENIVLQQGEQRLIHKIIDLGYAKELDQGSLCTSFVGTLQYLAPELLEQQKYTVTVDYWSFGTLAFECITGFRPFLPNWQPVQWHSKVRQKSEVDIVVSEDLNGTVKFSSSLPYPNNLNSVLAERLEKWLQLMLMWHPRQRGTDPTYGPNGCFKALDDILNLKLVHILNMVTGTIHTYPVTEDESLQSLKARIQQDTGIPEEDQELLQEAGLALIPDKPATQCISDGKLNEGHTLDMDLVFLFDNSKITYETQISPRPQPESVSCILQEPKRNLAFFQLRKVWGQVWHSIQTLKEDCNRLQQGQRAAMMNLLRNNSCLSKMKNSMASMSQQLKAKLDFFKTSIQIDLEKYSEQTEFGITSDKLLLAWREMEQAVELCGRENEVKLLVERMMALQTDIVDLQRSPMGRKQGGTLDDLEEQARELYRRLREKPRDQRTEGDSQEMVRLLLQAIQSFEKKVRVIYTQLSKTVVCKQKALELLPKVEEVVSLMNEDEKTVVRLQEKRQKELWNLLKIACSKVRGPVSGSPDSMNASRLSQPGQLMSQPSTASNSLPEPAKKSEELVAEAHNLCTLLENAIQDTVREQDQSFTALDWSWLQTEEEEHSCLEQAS

[7] = target: GSK3B (Homo sapiens, UniProt P49841); assay: KiNativ cellular kinase profiling; conditions: for Percent inhibition of kinase labeling by ATP-biotin: A375 cells, 1 μM, 3 hours, GSK3B, labeling site Lys2; for inhibition at 1 µM: A-375, read-out: Percent inhibition of kinase labeling by ATP-biotin
Sequence of GSK3B (P49841 whole entry): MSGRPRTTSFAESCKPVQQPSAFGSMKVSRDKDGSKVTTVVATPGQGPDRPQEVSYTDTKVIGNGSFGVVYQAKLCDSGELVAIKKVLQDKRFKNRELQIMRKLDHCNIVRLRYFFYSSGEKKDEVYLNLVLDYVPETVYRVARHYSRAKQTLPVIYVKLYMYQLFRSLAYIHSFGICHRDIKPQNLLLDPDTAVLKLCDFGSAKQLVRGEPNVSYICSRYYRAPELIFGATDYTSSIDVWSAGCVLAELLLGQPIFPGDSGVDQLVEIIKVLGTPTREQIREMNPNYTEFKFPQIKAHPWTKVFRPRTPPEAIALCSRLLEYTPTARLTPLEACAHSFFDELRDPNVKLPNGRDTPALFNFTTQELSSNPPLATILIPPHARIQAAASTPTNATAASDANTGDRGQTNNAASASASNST

[8] = Hela cells, TNF-α stimulation, TR-FRET

Sequence of PFTAIRE1 (O94921 whole entry): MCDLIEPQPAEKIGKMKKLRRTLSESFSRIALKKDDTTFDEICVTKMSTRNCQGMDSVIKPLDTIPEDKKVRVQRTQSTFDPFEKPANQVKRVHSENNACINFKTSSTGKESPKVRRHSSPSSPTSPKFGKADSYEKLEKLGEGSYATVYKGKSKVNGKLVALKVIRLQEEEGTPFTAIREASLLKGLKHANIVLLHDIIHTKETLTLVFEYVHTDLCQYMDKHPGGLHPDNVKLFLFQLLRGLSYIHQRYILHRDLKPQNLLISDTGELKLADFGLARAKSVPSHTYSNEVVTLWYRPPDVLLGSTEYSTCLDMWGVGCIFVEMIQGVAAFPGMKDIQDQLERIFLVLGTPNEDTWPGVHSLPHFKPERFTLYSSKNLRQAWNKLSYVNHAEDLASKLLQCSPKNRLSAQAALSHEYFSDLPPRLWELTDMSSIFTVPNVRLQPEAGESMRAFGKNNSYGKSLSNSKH

| inhibition at 1 µM [1] | EC50 ([2]; Homo sapiens, HeLa) | inhibition at 1 µM [5] | inhibition at 1 µM [6] | inhibition at 1 µM [7] | Structure (SMILES) | Percent inhibition of kinase labeling by ATP-biotin [1] | EC50 [2, 8] | Percent inhibition of kinase labeling by ATP-biotin [3] | Percent inhibition of kinase labeling by ATP-biotin [4] | Percent inhibition of kinase labeling by ATP-biotin [5] | Percent inhibition of kinase labeling by ATP-biotin [6] | Percent inhibition of kinase labeling by ATP-biotin [7] |
| --- | --- | --- | --- | --- | --- | --- | --- | --- | --- | --- | --- | --- |
|  |  |  |  |  | CCC(=O)Nc1cccc(C(=O)Nc2ccc(Nc3nccc(-c4cccnc4)n3)cc2)c1 [JNK-IN-6] | −6% | 6760 nM | 24.3% | 32.4% | 27.3% | 33.4% | 23.6% |
| 12.8% | 48 nM | -7.3% | -11.2% | 67.1% | CN(C)C/C=C/C(=O)Nc1cccc(C(=O)Nc2ccc(Nc3nccc(-c4c(-c5ccccc5)nn5ccccc45)n3)cc2)c1 [JNK-IN-11] |  |  | −10.4% | 88.4% |  |  |  |
| 38.1% | 486 nM | 4.9% | -6.5% | -8.5% | Cc1cc(NC(=O)c2cccc(NC(=O)/C=C/CN(C)C)c2)ccc1Nc1nccc(-c2cccnc2)n1 [JNK-IN-8] |  |  | 3.2% | −21.8% |  |  |  |
|  |  |  |  |  | CN(C)C/C=C/C(=O)Nc1cccc(C(=O)Nc2ccc(Nc3nccc(/C(C#N)=C4\Nc5ccccc5S4)n3)cc2)c1 [JNK-IN-12] | 25.7% | 605 nM | −3.7% | −75% | −79.2% | −97.5% | −29.6% |

| Structure (SMILES) | inhibition at 1 µM [1] | EC50 ([2]; Homo sapiens, HeLa) | inhibition at 1 µM [5] | inhibition at 1 µM [6] | inhibition at 1 µM [7] | Percent inhibition of kinase labeling by ATP-biotin [1] | EC50 [2, 8] | Percent inhibition of kinase labeling by ATP-biotin [3] | Percent inhibition of kinase labeling by ATP-biotin [4] | Percent inhibition of kinase labeling by ATP-biotin [5] | Percent inhibition of kinase labeling by ATP-biotin [6] | Percent inhibition of kinase labeling by ATP-biotin [7] |
| --- | --- | --- | --- | --- | --- | --- | --- | --- | --- | --- | --- | --- |
| CN(C)C/C=C/C(=O)Nc1cccc(C(=O)Nc2ccc(Nc3nccc(-c4cccnc4)n3)cc2)c1 [JNK-IN-7] | 75.3% | 130 nM | -9.2% | -10.1% | 12.3% |  |  | 3.2% | 8.4% |  |  |  |

— paper PMC3270411 (Chemistry & biology, 2012)
